# Experimental data from ChEMBL document CHEMBL3856218, “Polycyclic Polyprenylated Acylphloroglucinol Congeners from Hypericum scabrum” (J Nat Prod, 2016).
# What was measured:
# [1] = Hepatoprotective activity in human HepG2 cells assessed as inhibition of paracetamol-induced cell damage at 10 uM preincubated for 1 hr followed by paracetamol addition measured after 24 hrs by MTT assay relative to control; type: functional
# Method in brief: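 HepG2 cells damaged with paracetamol, test agents at 10 μM, with bicyclol (10 μM) as the positive control. Viability was read by MTT colorimetric assay and expressed as % of normal, and inhibition as % of paracetamol control. Values are mean ± SD, n = 3 (normal and control wells n = 6).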
# [2] = Cytotoxicity against human Bel7402 cells at 10^-5 M by MTT assay relative to control; type: functional; conditions: Bel-7402
# [3] = Neuroprotective activity against glutamate-induced toxicity in human SK-N-SH cells assessed as cell viability at 10 uM after 24 hrs by MTT assay (reference value: 61.9 +/- 0.9%); type: functional; conditions: read-out: Activity
# [4] = Cytotoxicity against human A549 cells at 10^-5 M by MTT assay relative to control; type: functional
# [5] = Cytotoxicity against human HCT8 cells at 10^-5 M by MTT assay relative to control; type: functional; conditions: HCT-8
# [6] = target: Sodium-dependent noradrenaline transporter (Homo sapiens, UniProt P23975); assay: Inhibition of norepinephrine transporter (unknown origin) assessed as suppression of synaptosomal uptake of norepinephrine
# Sodium-dependent noradrenaline transporter, sequence (P23975 whole entry): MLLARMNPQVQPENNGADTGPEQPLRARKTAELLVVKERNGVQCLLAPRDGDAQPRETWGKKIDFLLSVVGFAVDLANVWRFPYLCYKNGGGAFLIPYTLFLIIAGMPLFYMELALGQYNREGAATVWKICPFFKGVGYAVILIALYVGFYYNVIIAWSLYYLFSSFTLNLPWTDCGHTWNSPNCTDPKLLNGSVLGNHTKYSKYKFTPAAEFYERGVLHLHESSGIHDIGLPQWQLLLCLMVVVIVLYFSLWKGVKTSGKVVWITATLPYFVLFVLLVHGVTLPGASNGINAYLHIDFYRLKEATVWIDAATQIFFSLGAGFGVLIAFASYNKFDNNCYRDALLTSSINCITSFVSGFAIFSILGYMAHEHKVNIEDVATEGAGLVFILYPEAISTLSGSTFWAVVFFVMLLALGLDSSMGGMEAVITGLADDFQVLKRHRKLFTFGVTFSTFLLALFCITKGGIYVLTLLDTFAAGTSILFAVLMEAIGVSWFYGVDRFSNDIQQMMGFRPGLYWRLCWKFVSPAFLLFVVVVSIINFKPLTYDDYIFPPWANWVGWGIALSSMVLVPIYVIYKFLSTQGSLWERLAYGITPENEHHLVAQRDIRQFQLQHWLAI
# [7] = target: Sodium-dependent dopamine transporter (Homo sapiens, UniProt Q01959); assay: Inhibition of dopamine transporter (unknown origin) assessed as suppression of synaptosomal uptake of dopamine
# Sodium-dependent dopamine transporter, sequence (Q01959 whole entry): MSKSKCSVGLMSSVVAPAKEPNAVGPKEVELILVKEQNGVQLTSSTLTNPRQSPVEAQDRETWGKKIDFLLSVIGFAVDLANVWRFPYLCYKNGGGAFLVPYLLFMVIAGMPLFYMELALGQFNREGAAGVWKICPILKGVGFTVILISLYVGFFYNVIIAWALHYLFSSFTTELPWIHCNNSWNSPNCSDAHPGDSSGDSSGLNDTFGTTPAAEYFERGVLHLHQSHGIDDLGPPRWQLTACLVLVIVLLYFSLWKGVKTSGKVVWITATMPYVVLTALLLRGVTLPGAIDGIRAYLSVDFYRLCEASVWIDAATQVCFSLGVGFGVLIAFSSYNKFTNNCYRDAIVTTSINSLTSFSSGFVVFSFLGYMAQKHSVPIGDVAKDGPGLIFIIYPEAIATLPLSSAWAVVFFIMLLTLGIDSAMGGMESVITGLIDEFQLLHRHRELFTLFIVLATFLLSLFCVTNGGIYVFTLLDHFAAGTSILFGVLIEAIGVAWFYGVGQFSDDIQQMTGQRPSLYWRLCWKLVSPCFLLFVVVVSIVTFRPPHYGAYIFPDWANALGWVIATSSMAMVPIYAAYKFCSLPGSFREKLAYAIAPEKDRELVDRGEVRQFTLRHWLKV
# [8] = target: Sodium-dependent serotonin transporter (Homo sapiens, UniProt P31645); assay: Inhibition of serotonin transporter (unknown origin) assessed as suppression of synaptosomal uptake of serotonin
# Sodium-dependent serotonin transporter, sequence (P31645 whole entry): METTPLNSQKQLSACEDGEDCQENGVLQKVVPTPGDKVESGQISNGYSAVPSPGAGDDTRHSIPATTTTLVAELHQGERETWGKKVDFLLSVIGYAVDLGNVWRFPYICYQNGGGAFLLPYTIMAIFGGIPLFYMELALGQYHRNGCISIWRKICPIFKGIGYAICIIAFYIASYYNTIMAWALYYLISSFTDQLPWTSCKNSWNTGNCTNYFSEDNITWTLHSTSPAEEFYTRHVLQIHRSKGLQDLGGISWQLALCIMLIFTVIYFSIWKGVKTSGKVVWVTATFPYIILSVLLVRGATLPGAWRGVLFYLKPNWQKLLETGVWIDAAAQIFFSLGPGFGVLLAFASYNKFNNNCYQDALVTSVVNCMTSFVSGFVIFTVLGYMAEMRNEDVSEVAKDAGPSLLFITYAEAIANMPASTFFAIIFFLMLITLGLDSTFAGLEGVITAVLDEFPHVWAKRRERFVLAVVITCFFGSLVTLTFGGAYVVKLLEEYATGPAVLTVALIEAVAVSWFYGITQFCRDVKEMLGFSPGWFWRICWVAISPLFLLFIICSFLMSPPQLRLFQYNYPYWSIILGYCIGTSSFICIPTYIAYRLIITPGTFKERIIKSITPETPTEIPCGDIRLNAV
# [9] = Inhibition of glutamate transporter (unknown origin) assessed as suppression of synaptosomal uptake of L-glutamate; design: species or system Homo sapiens
# [10] = Inhibition of GABA transporter (unknown origin) assessed as suppression of synaptosomal uptake of GABA; design: species or system Homo sapiens
Compound,inhibition at 10 µM [1],inhibition at 10 µM [2],viability at 10 µM [3],inhibition at 10 µM [4],inhibition at 10 µM [5],further results
COC(=O)c1cc(OC)c2c(c1-c1c(CO)cc(OC)c3c1OCO3)OCO2 [BICYCLOL],19.5%,–,–,–,–,–
C=C(C)[C@@H]1C[C@@]23C[C@@H](CC=C(C)C)C(C)(C)[C@@](CC=C(C)C)(C(=O)C(C(=O)c4ccccc4)=C2O1)C3=O,–,-0.2%,73.1%,6.64%,-29.7%,–
O=c1[nH]cc(F)c(=O)[nH]1 [FLUOROURACIL],–,70.6%,–,68.3%,70.4%,–
CC[C@@H](C)C(=O)[C@]12C(=O)[C@]3(C)C[C@H](CC=C(C)C)[C@@]1(C)CC[C@H](C(C)(C)O)OC2=C(CC=C(C)C)C3=O,24.9%,8.64%,70.8%,8.65%,-41.2%,–
CC(C)=CC[C@H]1C[C@@]2(C)C(=O)[C@](C(=O)C(C)C)(C(=O)C3=C2O[C@H](C(C)(C)O)C3)[C@]1(C)CCCC(C)C,–,–,71.6%,–,–,–
CC[C@H](C)C(=O)C12C(=O)[C@]3(CC=C(C)C)O[C@@]1(O)C(C)(C[C@H](CC=C(C)C)[C@@]2(C)CCC=C(C)C)C3=O (some centres not stated),36.7%,-3.16%,72.1%,19%,-25.9%,–
CC(C)=CCC1=C2OCC[C@@]23C[C@H](CC=C(C)C)C(C)(C)[C@@](C(=O)c2ccccc2)(C1=O)C3=O,–,-1.32%,–,1.46%,14.4%,–
CC[C@H](C)C(=O)[C@@H]1C(=O)[C@@](C)(O)[C@@H](CC=C(C)C)C[C@@]1(C)CCC=C(C)C,30.5%,3.31%,–,-13.6%,-24.4%,–
CC(C)=CCC[C@]1(C)[C@@H](CC=C(C)C)CC2(CC=C(C)C)C(=O)[C@@]3(CC=C(C)C)O[C@]2(O)[C@]1(C(=O)C(C)C)C3=O (some centres not stated),14%,–,–,–,–,–
CC(C)=CC[C@@]12C[C@H]3[C@@H](C=C(C)C)[C@@](C(=O)c4ccccc4)(C1=O)C(=O)[C@@](CC=C(C)C)(C2=O)C3(C)C [HYPERIBONE K],49%,–,73.1%,–,–,–
CC(C)=CCC[C@]1(C)C[C@H](CC=C(C)C)[C@](C)(O)C(=O)[C@H]1C(=O)C(C)C,–,14.7%,–,17.2%,-25.7%,–
CCC(C)C(=O)[C@]12C(=O)[C@](CC=C(C)C)(C[C@H](CC=C(C)C)[C@@]1(C)CCC=C(C)C)C(=O)C(CC=C(C)C)=C2O (some centres not stated) [ADHYPERFORIN],–,–,–,–,–,IC50 [6]: 2 µM; IC50 [7]: 2 µM; IC50 [8]: 2 µM
CC(C)=CC[C@H]1CC(C)=C2OC(C)(C)[C@@H]3CC[C@@]1(C)[C@]23C(=O)C(C)C,15.9%,–,–,–,–,–
CC(C)=CCC[C@]1(C)[C@@H](CC=C(C)C)C[C@]2(CC=C(C)C)C(=O)C(CC=C(C)C)=C(O)[C@@]1(C(=O)C(C)C)C2=O,–,–,–,–,–,IC50 [6]: 2 µM; IC50 [9]: 2 µM; IC50 [7]: 2 µM; IC50 [10]: 2 µM
CC(C)=CC[C@H]1C[C@@]2(C)C(=O)[C@](C(=O)C(C)C)(C(=O)C3=C2O[C@@H](C(C)(C)O)C3)[C@]1(C)CCCC(C)C,23.3%,–,–,–,–,–
CC(C)=CC[C@H]1C[C@@]2(CC=C(C)C)C(=O)[C@](C(=O)c3ccccc3)(C(=O)C3=C2O[C@@H](C(C)(C)O)C3)[C@]1(C)CCCC(C)C,10.3%,–,–,–,–,–
Oc1ccc(/C=C/c2cc(O)cc(O)c2)cc1 [RESVERATROL],–,–,72.6%,–,–,–
CC(C)=CCC1=C2O[C@@H](C(C)(C)O)CC[C@]3(C)[C@@H](CC=C(C)C)C[C@](C)(C1=O)C(=O)[C@]23C(=O)C(C)C,6.1%,19.4%,–,0.36%,-37.1%,–
CC(C)=CC[C@H]1C[C@]2(CC=C(C)C)C(=O)C(C(=O)c3ccccc3)=C3O[C@H](C(C)(C)O)C[C@]3(C2=O)C1(C)C,–,1.05%,73.5%,10.7%,3.04%,–
CC(C)=CC[C@H]1C[C@]2(C)C(=O)C3=C(O[C@H](C(C)(C)O)C3)[C@@](C(=O)C(C)C)(C2=O)[C@]1(C)CCCC(C)C,–,–,75.4%,–,–,–
CC(C)=CCC1=C2O[C@@H](C(C)(C)OO)C[C@@]23C[C@H](CC=C(C)C)C(C)(C)[C@@](C(=O)c2ccccc2)(C1=O)C3=O,–,18.4%,–,14.6%,-32.2%,–
CC(C)=CC[C@H]1C[C@@]2(C)C(=O)[C@](C(=O)c3ccccc3)(C(=O)C3=C2O[C@H](C(C)(C)O)C3)[C@]1(C)CCCC(C)C,–,–,83%,–,–,–
CC(C)=CCC[C@]1(C)[C@@H](CC=C(C)C)CC2(C)C(=O)[C@@]3(CC=C(C)C)O[C@]2(O)[C@]1(C(=O)C(C)C)C3=O (some centres not stated),25.8%,–,–,–,–,–
